The list is not random: actives were taken first. Their share in the collection is about 2.2%.
AI-2 QS mod = Vibrio harveyi AI-2 quorum sensing modulators, primary screen, JMH597 strain, luminescence/OD600 ratio. Vibrio harveyi JMH597 AI-2 luminescence/OD600 ratio, 9 h; active compounds read low; strain lacks LuxN and CqsS sensors; 0 = neutral-control median. activity change, % at 7.5 µM. actives 0.4% (n = 300,000). AID 2094, 2009; in the data active = activity change below about -75%, passing the limit was not always enough; inconclusive = no clear call, values can overlap the other calls;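 note: luminescence divided by OD600 gain over 9 h not by final OD600 alone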
T cruzi inh = inhibitors of intracellular T. cruzi growth, primary screen, luminescence, NIH3T3 host cells | actives 1.4% (n = 300,000) | AID 1885, 2009 | inhibition, % (concentration not given with the values) | T. cruzi beta-gal in NIH3T3, 90 h;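 active = mean inhibition across valid replicates above about 55%, limit read from the data; inconclusive = mean below that limit but half or more replicates reach it; inactive = mean below it, under half of replicates reach it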;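 note: signal also drops with host cell toxicity which is not excluded here; 0% = plate median of DMSO wells and 100% = zero luminescence signal; higher percent means less beta-gal luminescence so fewer parasites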
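Assay system: NIH/3T3 fibroblasts plus reporter T. cruzi. Amount: NIH/3T3 cells, 5,000 per well. Buffer or medium: DMEM, 2% fetal bovine serum. Doses: compound pinned at 50 nL/well, DMSO. Schedule: ≥90 h infection period, 3 h prior cell attachment. Signal: luminescent β-galactosidase signal after 60 min lysis. Read-out: parasite load inhibition, %.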
PolyA inhibitor = polyadenylation inhibitors in yeast reporter cells, primary screen, luminescence, S. cerevisiae. activity score, % at 12 µM. S. cerevisiae SKY197-pL101 polyadenylation reporter, beta-gal luminescence; efflux-impaired pdr1/pdr3 knockout yeast; score 100 = 6 SD above DMSO. AID 1875, 2009. actives 0.02% (n = 300,000);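 active = lowest replicate activity score at least 50, where 100 means six control SD above control mean; inconclusive = lowest score under 50 but half or more replicates reach 50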;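 note: yeast exposed to compound for 9 h at 30 °C; higher score means more reporter readthrough which indicates perturbed polyadenylation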
HDAC3 inhib = HDAC3 deacetylase inhibitors, primary screen, biochemical, fluorescence, cell-free homogeneous; Histone deacetylase 3 (Homo sapiens), O15379; recombinant HDAC3, fluorogenic peptide/trypsin coupled; inhibition, % at 8.3 µM; actives 0.15% (n = 320,000); AID 2718, 2010; in the data active = inhibition above about 26%, passing the limit was not always enough; inconclusive = no clear call, values can overlap the other calls
Target sequence (O15379 whole entry, looked up): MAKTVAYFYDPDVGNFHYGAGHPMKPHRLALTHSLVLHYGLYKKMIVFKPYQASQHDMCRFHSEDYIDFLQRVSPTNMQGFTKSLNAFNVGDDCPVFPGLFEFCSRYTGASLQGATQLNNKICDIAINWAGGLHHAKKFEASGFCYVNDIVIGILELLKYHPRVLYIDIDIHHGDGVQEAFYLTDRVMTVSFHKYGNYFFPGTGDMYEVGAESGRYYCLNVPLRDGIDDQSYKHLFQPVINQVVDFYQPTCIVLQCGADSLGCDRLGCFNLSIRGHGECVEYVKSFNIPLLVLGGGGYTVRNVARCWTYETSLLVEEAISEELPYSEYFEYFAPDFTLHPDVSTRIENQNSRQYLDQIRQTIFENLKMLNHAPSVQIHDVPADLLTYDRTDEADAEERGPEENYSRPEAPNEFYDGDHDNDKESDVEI
Efflux pump mplx = inhibitors of Candida efflux pumps in yeast, primary screen, S. cerevisiae, Nile Red, multiplex; S. cerevisiae Candida pump triplex; inhibition, % at 10 µM; actives 0.44% (n = 330,000);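 active = plate passing quality check with inhibition over a set limit, or well fluorescence over plate mean plus 4 SD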;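 note: Nile Red retained in pooled yeast measured as flow cytometry median fluorescence; 0% = buffer negative control and 100% = Enniatin B positive control; higher means more Nile Red kept so more efflux inhibition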
Yeast cmpd fluor = flagged as fluorescent in efflux inhibitor counter-screen. shares compounds with Efflux pump mplx. S. cerevisiae AD/pABC3, compound fluorescence, flow cytometry. fluorescence ratio to DMSO, % at 10 µM. actives 4% (n = 1,700). AID 588517;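 active = fluorescence ratio to DMSO above its plate's cutoff, the plate mean ratio plus 5 SD, cut at about 210% in these data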;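 note: unstained yeast with no Nile Red so the signal is compound autofluorescence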
Mdr1 pump inh = inhibitors of Candida albicans Mdr1 efflux, confirmation, flow cytometry, singleplex, Cherry Pick1 set. S. cerevisiae AD/CaMDR1, Nile Red efflux. inhibition, % at 10 µM. shares compounds with Efflux pump mplx. actives 1% (n = 1,700); in the data active = inhibition above about 26%;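 note: 0% = DMSO vehicle and 100% = reference inhibitor; higher means more Nile Red retained so more efflux inhibition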
Cdr2 pump inh = inhibitors of Candida albicans Cdr2 efflux pump, confirmation, S. cerevisiae AD/CaCDR2, flow cytometry, cherry pick 1, singleplex; Nile Red retention ratio vs DMSO, % at 10 µM; AID 588520, 2011; Nile Red retention; shares compounds with Efflux pump mplx; actives 4% (n = 1,700); in the data active = Nile Red retention ratio vs DMSO above about 190%;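 note: higher ratio means more blocking of Cdr2 efflux of the dye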
Cdr1 pump inh = inhibitors of Candida albicans Cdr1 efflux pump, confirmation, S. cerevisiae AD/CaCDR1, flow cytometry, cherry pick 1, singleplex | actives 1% (n = 1,700) | Nile Red efflux | shares compounds with Efflux pump mplx | inhibition, % at 10 µM;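 active = inhibition above the screen-wide mean plus twice its standard deviation, cut at about 32% in these data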
Starred values were filed as active, the others as inactive; ? = inconclusive; · = no result given.

SMILES | AI-2 QS mod | T cruzi inh | PolyA inhibitor | HDAC3 inhib | Efflux pump mplx | Yeast cmpd fluor | Mdr1 pump inh | Cdr2 pump inh | Cdr1 pump inh
CCC(C)c1ccc(C(C)NC(=S)NC2CCCCC2)cc1 (configuration not stated) | 18.1 | 37.9 | -3.1 | 4.6 | 1.5* | 98.6 | -0.2 | 95.1 | -0.1
O=C(O)CCCN1C(=O)/C(=C\c2ccc(-c3nc4ccccc4s3)o2)SC1=S | 13.9 | 3.2 | 0.5 | 7.5 | 1.1* | 105.6 | 0.0 | 179.8 | 0.0
COc1ccc(-c2nsc(C(=O)N(c3ccc(F)cc3)C(C(=O)NC3CCCC3)c3ccc(OC)cc3)c2N)cc1 (configuration not stated) | 19.1 | 31.7 | -11.3 | -0.2 | 0.3* | 106.8 | 0.1 | 106.0 | -0.1
Cc1cc(C)c(-c2csc(NC(=O)/C=C/c3cccs3)n2)c(C)c1 | 13.3 | 12.5 | 7.4 | 5.9 | 22.7* | 104.6 | -0.2 | 91.4 | -0.1
O=C(Nc1cccnc1)c1ccc([N+](=O)[O-])s1 | · | · | · | 4.3 | -0.1 | · | · | · | ·
Cc1ccc2[nH]c(C(=O)NN=C3CCCCC3)c(-c3ccccc3)c2c1 | 12.3 | 5.1 | -25.7 | 10.5 | 0.0 | · | · | · | ·
CC1CC(C)CN(c2ncc3c(n2)CC(c2ccc(Cl)cc2)CC3=O)C1 (configuration not stated) | -1.6 | 13.1 | 18.4 | 2.5 | 6.7* | 111.1 | 0.2 | 112.2 | 0.1
Cc1ccc(NC(=O)C2CCN(S(=O)(=O)c3ccc(F)cc3)CC2)cc1 | 14.6 | 9.6 | -7.3 | -4.0 | 0.1 | · | · | · | ·
O=C(COC(=O)c1ccc([N+](=O)[O-])s1)NCc1ccccc1 | 23.4 | 18.4 | 2.9 | 2.9 | -0.1 | · | · | · | ·
COc1ccccc1NC(=O)c1c(N=Cc2c(O)ccc3ccccc23)cnn1C | -11.5 | -4.8 | -4.6 | -1.1 | 0.4* | 110.0 | 0.8 | 102.9 | 0.1
Cc1ccc(C)c(S(=O)(=O)N2CCC(c3nc4c(nnn4Cc4ccc(F)cc4)c(=O)[nH]3)CC2)c1 | · | · | · | 9.2 | -0.1 | · | · | · | ·
O=C(CSc1nnc(Cc2cccs2)n1Cc1ccco1)Nc1cc(Cl)cc(Cl)c1 | 29.0 | 19.0 | 4.0 | 11.5 | 0.1 | 114.1 | -0.1 | 118.2 | 0.0
O=C(/C=C/c1ccccc1Cl)NCCc1ccc(F)cc1 | -2.3 | 4.6 | -0.8 | 4.1 | 0.9 | · | · | · | ·
CN1CCN(C2=CC3=CC(=C(C#N)C#N)CCC3CC2)CC1 (configuration not stated) | · | · | · | · | · | 160.8 | 0.3 | 242.9* | 0.0
CN(CCCS(=O)(=O)[O-])c1ccc(/C=C/c2ccc3ccccc3[n+]2C)cc1 | 9.4 | -11.6 | 10.7 | 2.2 | 0.3 | · | · | · | ·
O=C(O)C[C@H]1c2cc(C(F)(F)F)ccc2S(=O)(=O)N1C1CCCCC1 | 4.2 | -3.3 | -11.7 | 1.7 | 0.1 | · | · | · | ·
Cc1ccc(NC(=O)C(C)OC(=O)COc2cccc(C(F)(F)F)c2)cc1 (configuration not stated) | · | · | · | 1.0 | 0.3 | · | · | · | ·
CCOC(=O)C1=C(C)NC(=S)NC1/C=C/c1ccccc1 (configuration not stated) | -15.1 | 9.4 | -11.4 | 5.5 | -0.2 | · | · | · | ·
COc1cc(/C=N\NC(=O)OC(C)(C)C)ccc1OC(=O)c1ccco1 | 5.7 | 4.5 | -12.3 | 2.0 | -0.2 | · | · | · | ·
Nc1ccn(CC(=O)NCCNc2ccc([N+](=O)[O-])cn2)c(=O)n1 | · | · | · | 3.6 | 0.0 | · | · | · | ·
COc1ccc(/C(N)=N/OC(=O)Oc2ccccc2)cc1OC | 8.3 | -13.7 | 9.4 | -9.0 | 5.8* | 101.4 | -0.2 | 95.6 | -0.1
O=C(COc1ccccc1F)NCC(c1ccco1)N1CCCC1 (configuration not stated) | 29.8 | -5.1 | 15.3 | -0.9 | -0.1 | · | · | · | ·
O=C1C(Cc2ccc(Br)cc2)SC(=Nc2ccccc2)N1c1ccccc1 (configuration not stated) | 8.4 | 34.4 | -28.4 | -4.5 | 0.2 | · | · | · | ·
Cn1cccc1C(=O)NCc1ccc(S(N)(=O)=O)cc1 | 17.3 | -28.0 | 15.6 | -1.2 | -0.1 | · | · | · | ·
Nc1c(-c2ccccc2)cnc2ncnn12 | 7.2 | -13.8 | 17.9 | -5.9 | 1.7* | 97.0 | -0.3 | 90.9 | -0.2
SMILES | AI-2 QS mod | T cruzi inh | PolyA inhibitor | HDAC3 inhib | Efflux pump mplx | Yeast cmpd fluor | Mdr1 pump inh | Cdr2 pump inh | Cdr1 pump inh
Cc1ccc(C(C)NC(=O)c2c(-c3ccccc3)noc2C)cc1C (configuration not stated) | 7.3 | 1.3 | 11.5 | -3.0 | 5.7* | 74.8 | 0.0 | 91.1 | -0.5
CSc1nnnn1-c1ccc(C)c(Cl)c1 | -2.2 | -14.6 | -0.6 | 3.3 | 14.2* | 100.0 | -0.1 | 108.3 | 0.0
COC(=O)Cc1ccc(NC(=O)c2ccc(NC(=O)c3ccco3)cc2)cc1 | 6.8 | -25.1 | 8.6 | 10.5 | -0.1 | · | · | · | ·
COC(=O)c1ccc(OCCOc2ccccc2C)cc1 | 11.0 | -6.4 | 3.6 | 8.6 | 0.0 | · | · | · | ·
CC(C)CCNC(=O)c1onc(CSc2ccccn2)c1C(=O)NCCC(C)C | 19.0 | 33.7 | -7.0 | 4.7 | 0.6* | 103.6 | 0.0 | 101.7 | -0.2
Cc1ccc(OCCCCN2CCCCC2)c(C)c1 | -15.4 | 28.7 | -12.8 | 9.8 | -0.1 | · | · | · | ·
CCCCn1c(CCC(=O)O)nc2cc(S(=O)(=O)N(CC)CC)ccc21 | 26.9 | -2.4 | 29.1 | 9.8 | 0.1 | · | · | · | ·
Cc1ccc(NC(=O)CCN2CCN(C/C=C/c3ccccc3)CC2)cc1C | 3.1 | 43.0 | 1.9 | · | 0.1 | · | · | · | ·
CCN1CCN(C2=CC3=CC(=C(C#N)C#N)CCC3CC2)CC1 (configuration not stated) | · | · | · | · | · | 139.9 | 0.6 | 203.4* | 0.0
Cc1[nH]c2ccccc2c1C(=O)C(C)OC(=O)c1ccc([N+](=O)[O-])o1 (configuration not stated) | 35.2 | 17.9 | -11.6 | 1.1 | 0.4* | 87.6 | -0.3 | 104.2 | 0.2
